Assay results published in article PMC9359741 (Clinical Cancer Research, 2022).
Several values for one entry are separate records, joined by “and”; a condition that tells them apart may be missing. Identical values can stand only once.

What was measured:
Type in all cases: in vivo, human
[1] = tested on: pancreatic ductal adenocarcinoma (PDA); assay: Phase 2 efficacy
Method in brief: (§1)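 Oral test compound 300 mg QD plus anti-PD-1 antibody 200 mg IV Q3W. PD-1/PD-L1 IR cohort: progression on anti-PD-1/PD-L1 (RECIST or irRC). prOVCA cohort: progression ≤6 months after ≥4 platinum cycles. PDA cohort: ≥1 prior systemic line. Investigator assessed best response per RECIST v1.1 and irRC. ORR used confirmed responses with Clopper–Pearson 95% CI; all dosed patients. Screening tissue was profiled for MSI/MMR, TMB and gene expression.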

[2] = tested on: PD-1/PD-L1 inhibitor-refractory advanced solid tumors; assay: Phase 2 efficacy; conditions: PD-1/PD-L1 IR
Method in brief: as §1

[3] = tested on: CSF-1R; assay: Phase 2 pharmacodynamic biomarkers; conditions: cycle 1 day 15 compared with cycle 1 day 1
Method in brief: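 Blood was drawn for serum CSF-1 and CTX, plus serum osteoprotegerin and non-classical monocytes in Phase 2. Urine was collected for NTX. Samples were taken pre-dose on cycle 1 days 1, 8 and 15, on day 1 of later cycles and at discontinuation. Mean change on cycle 1 day 15 versus cycle 1 day 1 was summarized descriptively, with outliers excluded.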

[4] = tested on: selected advanced solid tumors; assay: Phase 1b efficacy
Method in brief: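 Oral test compound 200–400 mg QD plus anti-PD-1 antibody 2 mg/kg IV Q3W in patients with measurable or evaluable disease. Investigator assessed best response per RECIST v1.1, with immune-related response also evaluated. ORR used confirmed responses with two-sided 95% CI (Clopper–Pearson exact binomial). All patients receiving ≥1 dose were analysed. PD-L1 status came from screening tissue tested locally.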

Question: What does the source list for `Cc1cccc(Cn2nc(C3CC3)c3c(NC(=O)c4cnc5cc(OCCN6CCN(C)CC6)ccn45)cccc32)n1` [ARRY-382]?
Answer: Median OS ([1]; PDA): 2.2 (95% CI, 1.5–4.9) months; Median PFS ([1]; PDA): 1.4 (95% CI, 0.9–2.8) months; Median irPFS per irRC ([1]; PDA): 1.3 (95% CI, 0.9–2.7) months; DOR of confirmed PR ([1]; PDA cohort, 1 patient (MSI-Stable, TMB-Low, PD-L1 negative)): 2.4 months; Best overall response: CR ([1]; PDA, N = 27): 0 (0.0) n (%); Best overall response: NE ([1]; PDA, N = 27): 14 (51.9) n (%); Best overall response: PD ([1]; PDA, N = 27): 7 (25.9%) n (%) and 7 (25.9) n (%); Best overall response: PR ([1]; PDA, N = 27): 1 (3.7) n (%); Best overall response: SD ([1]; PDA, N = 27): 5 (18.5) n (%); Immune-related best overall response: CR ([1]; PDA, N = 27): 0 (0.0) n (%); Immune-related best overall response: NE ([1]; PDA, N = 27): 19 (70.4) n (%); Immune-related best overall response: PD ([1]; PDA, N = 27): 0 (0.0) n (%); Immune-related best overall response: PR ([1]; PDA, N = 27): 1 (3.7) n (%); Immune-related best overall response: SD ([1]; PDA, N = 27): 7 (25.9) n (%); ORR, % (95% CI) ([1]; confirmed, PDA, N = 27): 3.7 (0.1–19.0) %; ir-ORR, % (95% CI) ([1]; confirmed, PDA, N = 27): 3.7 (0.1–19.0) %; Median OS [2]: 12.4 (95% CI, 3.6–NR) months; Median PFS [2]: 1.6 (95% CI, 1.3–4.4) months; Median irPFS per irRC [2]: 1.5 (95% CI, 1.3–4.3) months; Best overall response: CR ([2]; N = 19): 0 (0.0) n (%); Best overall response: NE ([2]; N = 19): 2 (10.5) n (%); Best overall response: PD ([2]; N = 19): 9 (47.4%) n (%) and 9 (47.4) n (%); Best overall response: PR ([2]; N = 19): 0 (0.0) n (%); Best overall response: SD ([2]; N = 19): 8 (42.1%) n (%) and 8 (42.1) n (%); Immune-related best overall response: CR ([2]; N = 19): 0 (0.0) n (%); Immune-related best overall response: NE ([2]; N = 19): 11 (57.9) n (%); Immune-related best overall response: PD ([2]; N = 19): 1 (5.3) n (%); Immune-related best overall response: PR ([2]; N = 19): 0 (0.0) n (%); Immune-related best overall response: SD ([2]; N = 19): 7 (36.8) n (%); ORR, % (95% CI) ([2]; confirmed, N = 19): 0.0 (0.0–17.6) %; ir-ORR, % (95% CI) ([2]; confirmed, N = 19): 0.0 (0.0–17.6) %; Change in mean CTX or NTX [3]: no significant changes; Median OS ([4]; 200-mg cohort): 14.7 [95% CI, 5.2–not reached (NR)] months; Median PFS ([4]; 200-mg cohort): 4.7 (95% CI, 1.4–33.1) months; Median irPFS per irRC ([4]; 200-mg cohort): 3.0 (95% CI, 1.4–16.1) months; DOR of confirmed PR ([4]; 200-mg cohort, 1 patient with MSI-High PDA): 29.2 months; Median OS ([4]; 300-mg cohort): 6.5 (95% CI, 1.0–NR) months; Median PFS ([4]; 300-mg cohort): 2.3 (95% CI, 1.3–5.7) months; Median irPFS per irRC ([4]; 300-mg cohort): 2.5 (95% CI, 1.4–7.1) months; DOR of confirmed PR ([4]; 300-mg cohort, 1 patient with ovarian cancer): 3.1 months; Median OS ([4]; 400-mg cohort): 7.4 (95% CI, 2.1–14.1) months; Median PFS ([4]; 400-mg cohort): 1.4 (95% CI, 0.5–2.6) months; Median irPFS per irRC ([4]; 400-mg cohort): 1.3 (95% CI, 0.5–1.5) months; Best overall response: CR ([4]; ARRY-382 200 mg, N = 6): 0 (0.0) n (%); Best overall response: NE ([4]; ARRY-382 200 mg, N = 6): 1 (16.7) n (%); Best overall response: PD ([4]; ARRY-382 200 mg, N = 6): 1 (16.7) n (%); Best overall response: PR ([4]; ARRY-382 200 mg, N = 6): 1 (16.7) n (%); Best overall response: SD ([4]; ARRY-382 200 mg, N = 6): 3 (50.0) n (%); Immune-related best overall response: CR ([4]; ARRY-382 200 mg, N = 6): 0 (0.0) n (%); Immune-related best overall response: NE ([4]; ARRY-382 200 mg, N = 6): 1 (16.7) n (%); Immune-related best overall response: PD ([4]; ARRY-382 200 mg, N = 6): 1 (16.7) n (%); Immune-related best overall response: PR ([4]; ARRY-382 200 mg, N = 6): 1 (16.7) n (%); Immune-related best overall response: SD ([4]; ARRY-382 200 mg, N = 6): 3 (50.0) n (%); Best overall response: CR ([4]; ARRY-382 300 mg, N = 6): 0 (0.0) n (%); Best overall response: NE ([4]; ARRY-382 300 mg, N = 6): 0 (0.0) n (%); Best overall response: PD ([4]; ARRY-382 300 mg, N = 6): 3 (50.0) n (%); Best overall response: PR ([4]; ARRY-382 300 mg, N = 6): 1 (16.7) n (%); Best overall response: SD ([4]; ARRY-382 300 mg, N = 6): 2 (33.3) n (%); Immune-related best overall response: CR ([4]; ARRY-382 300 mg, N = 6): 0 (0.0) n (%); Immune-related best overall response: NE ([4]; ARRY-382 300 mg, N = 6): 2 (33.3) n (%)
